In ChEMBL document CHEMBL1287798, “3,5-disubstituted pyranone analogues of highly antifungally active furanones: conversion of biological effect from antifungal to cytostatic” (Bioorg Med Chem Lett, 2010) one finds MIC, IC50 and inhibition data, which are given here for five molecules.

Active and inactive are the calls of the source.

The subject of one experiment is Nakaseomyces glabratus. Briefly: Antifungal activity against Candida glabrata 20/I by microdilution method. The experiment is classed as functional.
Experiment [1] has as its system L1210. Briefly: Growth inhibition of mouse L1210 cells. It is filed as functional, cell-based.
A further experiment has as its system Candida parapsilosis. The experiment in a line: Antifungal activity against Candida parapsilosis ATCC 22019 by microdilution method. Conditions: Lodderomyces parapsilosis. The experiment is classed as functional. In general terms: Dilution methods test growth across graded concentrations, often in twofold steps.
A further experiment has as its system Aspergillus fumigatus. The experiment in a line: Antifungal activity against Aspergillus fumigatus 231 by microdilution method. It is filed as functional.
The test system of experiment [2] is Pichia kudriavzevii. The experiment in a line: Antifungal activity against Candida krusei ATCC 6258 by microdilution method. It is filed as functional.
The test system of another experiment is Nannizzia gypsea. The experiment in a line: Antifungal activity against Microsporum gypseum by microdilution method. It is filed as functional.
For experiment [3], the system named is Candida albicans. Briefly: Antifungal activity against Candida albicans ATCC 90028 by microdilution method. The experiment is classed as functional.
The next experiment concerns Trichosporon beigelii. The experiment in a line: Antifungal activity against Trichosporon beigelii 1188 by microdilution method. The experiment is classed as functional.
A further experiment deals with Lichtheimia corymbifera. The experiment in a line: Antifungal activity against Absidia corymbifera 272 by microdilution method. The experiment is classed as functional.
The subject of experiment [4] is Trichophyton mentagrophytes. Briefly: Antifungal activity against Trichophyton mentagrophytes 445 by microdilution method. The experiment is classed as functional.
Another experiment relates to Clavispora lusitaniae. Briefly: Antifungal activity against Clavispora lusitaniae 2446/I by microdilution method.
A further experiment relates to Candida tropicalis. Briefly: Antifungal activity against Candida tropicalis 156 by microdilution method. It is filed as functional.
The test system of experiment [5] is Candida albicans. The experiment in a line: Antifungal activity against Candida albicans ATCC 44859 by microdilution method. It is filed as functional.
The subject of experiment [6] is Pichia kudriavzevii. Briefly: Antifungal activity against Candida krusei E28 by microdilution method. It is filed as functional.
A further experiment deals with HT-29. The experiment in a line: Growth inhibition of human HT-29 cells. The experiment is classed as functional, cell-based.
The next experiment deals with HL-60. The experiment in a line: Growth inhibition of human HL60 cells at 10 umol/L. The experiment is classed as functional, cell-based. The method in brief: (§1)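 Single-concentration cytostatic screen at 10 µmol L⁻¹ on mouse lymphocytic leukemia L1210 (ATCC CCL 219), human acute lymphoblastic leukemia CCRF-CEM T lymphoblastoid cells (ATCC CCL 119), human promyelocytic leukemia HL-60 (ATCC CCL 240) and human cervix carcinoma HeLa S3 (ATCC CCL 2.2).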

Experiment [7] has as its system L1210. The experiment in a line: Growth inhibition of mouse L1210 cells at 10 umol/L. The experiment is classed as functional, cell-based. The method in brief: as §1
The subject of another experiment is HeLa S3. Briefly: Growth inhibition of human HeLaS3 cells at 10 umol/L. It is filed as functional, cell-based. The method in brief: as §1
In a further experiment the test system is CCRF-CEM. Briefly: Growth inhibition of human CCRF-CEM cells at 10 umol/L. The experiment is classed as functional, cell-based. The method in brief: as §1

By MIC is commonly meant the smallest concentration in the dilution series that meets the test's criterion for growth inhibition. The IC50 is the concentration at which inhibition is half-maximal. On to `O=C1OCC(COC(=O)c2ccccc2)C=C1c1ccc(Cl)c(Cl)c1` (configuration not stated), for which the MIC against Nakaseomyces glabratus, in the experiment with Candida parapsilosis, against Aspergillus fumigatus, in the experiment on Pichia kudriavzevii [2], with Nannizzia gypsea and with Candida albicans [3] was ≥ 62.5 µM throughout. For the same molecule, the MIC (against Trichosporon beigelii; in the experiment with Lichtheimia corymbifera; in [4]; against Clavispora lusitaniae; with Candida tropicalis; against Candida albicans [5]) was ≥ 62.5 µM each time. In addition, the MIC against Pichia kudriavzevii [6] is ≥ 62.5 µM. This molecule returned an IC50 with L1210 [1] of 5.9 µM.
With `CC(=O)OCC1C=C(c2ccc(Cl)c(Cl)c2)C(=O)OC1` (configuration not stated), the MIC in the experiment on Nakaseomyces glabratus, with Candida parapsilosis, in the experiment on Aspergillus fumigatus, with Pichia kudriavzevii [2], with Nannizzia gypsea and against Candida albicans [3] was ≥ 62.5 µM each time. Also, the MIC (in the experiment with Trichosporon beigelii; in the experiment on Lichtheimia corymbifera; in [4]; against Clavispora lusitaniae; with Candida tropicalis; against Candida albicans [5]) was ≥ 62.5 µM in each case. In addition, the MIC with Pichia kudriavzevii [6] is ≥ 62.5 µM. Further, the results for the IC50 in the experiment on L1210 [1] and with HT-29 were 7.3 µM and 2.45 µM, respectively.
Take `O=C1OCC(COC(=O)c2ccccc2)C=C1c1ccc(Cl)cc1` (configuration not stated): the MIC in the experiment with Nakaseomyces glabratus, against Candida parapsilosis, against Aspergillus fumigatus, in the experiment on Pichia kudriavzevii [2], against Nannizzia gypsea and against Candida albicans [3] was ≥ 62.5 µM each time. The MIC (with Trichosporon beigelii; in the experiment with Lichtheimia corymbifera; in experiment [4]; against Clavispora lusitaniae; against Candida tropicalis; against Candida albicans [5]) was ≥ 62.5 µM in each case. The MIC against Pichia kudriavzevii [6] was ≥ 62.5 µM. Further, the inhibition result in the experiment with HL-60 and in the experiment on L1210 [7] was “inactive” in each case. Further, half-maximal inhibition in the experiment with HT-29 (IC50) was put at 2.93 µM.
Take `COc1ccc(C2=CC(COC(C)=O)COC2=O)cc1` (configuration not stated): the MIC against Nakaseomyces glabratus, against Candida parapsilosis, with Aspergillus fumigatus, against Pichia kudriavzevii [2], with Nannizzia gypsea and in the experiment with Candida albicans [3] was ≥ 62.5 µM in each case. For the same molecule, the MIC (in the experiment on Trichosporon beigelii; against Lichtheimia corymbifera; in experiment [4]; against Clavispora lusitaniae; against Candida tropicalis; with Candida albicans [5]) was ≥ 62.5 µM each time. Besides, in the experiment with Pichia kudriavzevii [6], the MIC was ≥ 62.5 µM.
For the molecule `O=C1OCC(CO)C=C1c1ccc(Cl)c(Cl)c1` (configuration not stated), the inhibition result with HL-60, in the experiment with L1210 [7], in the experiment on HeLa S3 and with CCRF-CEM was “inactive” each time.
